The record followed here is ChEMBL document CHEMBL4219146, “Synthesis and Pharmacological Evaluation of Heterocyclic Carboxamides: Positive Allosteric Modulators of the M1 Muscarinic Acetylcholine Receptor with Weak Agonist Activity and Diverse Modulatory Profiles” (J Med Chem, 2018).

Experiment [1] deals with T1, Muscarinic acetylcholine receptor M1 (Homo sapiens) (UniProt P11229).
T1 sequence (whole entry): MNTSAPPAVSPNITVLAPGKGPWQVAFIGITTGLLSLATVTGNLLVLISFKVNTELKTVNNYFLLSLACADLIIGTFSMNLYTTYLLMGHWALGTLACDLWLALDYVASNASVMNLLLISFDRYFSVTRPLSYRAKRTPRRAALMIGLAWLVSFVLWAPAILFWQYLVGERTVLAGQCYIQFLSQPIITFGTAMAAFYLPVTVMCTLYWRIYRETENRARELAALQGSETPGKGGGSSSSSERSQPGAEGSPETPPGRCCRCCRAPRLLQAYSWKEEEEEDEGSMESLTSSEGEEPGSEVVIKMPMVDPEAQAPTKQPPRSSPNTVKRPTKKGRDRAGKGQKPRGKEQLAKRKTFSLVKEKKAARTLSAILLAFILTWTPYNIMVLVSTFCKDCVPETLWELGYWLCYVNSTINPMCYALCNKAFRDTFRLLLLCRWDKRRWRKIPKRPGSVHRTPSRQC
The experiment is described as follows: Displacement of [3H]-NMS from human muscarinic acetylcholine receptor M1 expressed in flpIn-CHO cell membranes after 5 hrs in presence of acetylcholine at EC20 by liquid scintillation counting. Put shortly: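 Whole-cell binding in FlpIn CHO-hM1 cells, 50,000/well, plated overnight and PBS-washed. Modulator titrated with a fixed EC20 ACh plus 0.2 nM [3H]NMS for 5 h at room temperature in HEPES/NaCl/MgCl2 buffer, pH 7.4. 100 µM atropine defined nonspecific binding. Cells washed with ice-cold saline and counted by scintillation. Data fitted to the allosteric ternary complex model.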
(In general: Displacement assays read how much labelled ligand stays bound in the presence of the test substance.)

Experiment [2] addresses T1, Muscarinic acetylcholine receptor M1 (Homo sapiens). Kind of experiment: Intrinsic activity at human muscarinic acetylcholine receptor M1 expressed in flpIn-CHO cells assessed as induction of IP1 accumulation at 10 uM after 1 hr by HTRF assay relative to control. The experiment is classed as functional, cell-based. Put shortly:
(§1)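 FlpIn CHO-hM1 cells, 25,000/well, seeded overnight, then preincubated 1 h at 37 °C in HEPES stimulation buffer with 50 mM LiCl, pH 7.4. ACh concentration-response curves run ± 10 µM modulator for 1 h at 37 °C. IP1 read by HTRF (665/620 nm) from lysates, interpolated from a standard curve and normalized to the ACh maximum. ∆pEC50 and ∆baseline taken versus ACh alone. ≥3 experiments, in duplicate.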
For orientation: In TR-FRET formats the signal depends on donor and acceptor labels being close together.

Experiment [3] shares this target. The experiment is described as follows: Positive allosteric modulation of human muscarinic acetylcholine receptor M1 expressed in flpIn-CHO cells assessed as potentiation of acetylcholine-mediated IP1 accumulation at 10 uM measured after 1 hr by based HTRF assay relative to control. It is filed as functional, cell-based. Put shortly: as §1
For experiment [4] the target is unchanged. The experiment is described as follows: Allosteric agonist at human muscarinic acetylcholine receptor M1 expressed in CHO-NFAT cells assessed as induction of calcium mobilization after 4 mins by Fluo-4AM-based FLIPR assay. It is filed as functional, cell-based. (A change in cytosolic calcium serves as a functional read-out for many receptors and channels.)

Experiment [5] shares this target. The experiment is described as follows: Displacement of [3H]-NMS from human muscarinic acetylcholine receptor M1 […] after 5 hrs by liquid scintillation counting.
Experiment [6] addresses T2, Muscarinic acetylcholine receptor M1 (Homo sapiens, UniProt P11229).
T2 sequence (P11229 whole entry): T1 sequence (whole entry)
Kind of experiment: Allosteric agonist at human muscarinic acetylcholine receptor M1 expressed in CHO cells assessed as induction of calcium mobilization after 2.5 mins by Fluo-4AM-based FLIPR assay. It is filed as functional, cell-based.

Experiment [7] addresses T2, Muscarinic acetylcholine receptor M1. The experiment is described as follows: Positive allosteric modulation of human muscarinic acetylcholine receptor M1 expressed in CHO cells assessed as potentiation of acetylcholine-induced calcium mobilization preincubated for 2.5 mins followed by acetylcholine addition measured after 1 min by Fluo-4AM-based FLIPR assay. The experiment is classed as functional, cell-based.

Calls of active or inactive are those of the source. The rule behind the calls is not given here.

Broadly, the pKb is −log10 of the Kb, conventionally taken in molar units. With `O=C(O)c1ccc(Cn2cc(C(=O)N[C@H]3CCCC[C@@H]3O)c3ncccc32)cc1`, the pKb in experiment [1] was 4.63. Moreover, in experiment [2], the Intrinsic activity turned out to be 2.88 and the log(IA) was 0.46. `Cn1cc(-c2ccc(Cn3cc(C(=O)Nc4ccccc4O)c4ncccc43)cc2)cn1`: the Intrinsic activity in experiment [2] was 14%. Moreover, the outcome in experiment [3] was inactive.

For `CCN(CC)C(=O)c1cn(Cc2ccc(-c3cnn(C)c3)cc2)c2cccnc12`, the negative-log Kb (pKb) in experiment [1] came to 4.43. Besides, the Intrinsic activity in experiment [2] stood at 0. Take `Cn1cc(-c2ccc(Cn3cc(C(=O)N[C@H]4CCCC[C@@H]4O)c4c(Cl)cccc43)cc2)cn1`: the Intrinsic activity entry in experiment [2] was “Active”. Besides, the outcome in experiment [3] was Active.

For the compound `Cn1cc(-c2ccc(Cn3ccc(C(=O)N[C@H]4CCCC[C@@H]4O)c3)cc2)cn1`, the pKb in experiment [1] was 4.19. In experiment [2], the Intrinsic activity was 3.31 and the log(IA) is 0.52. Also, the fold change (FC) in experiment [3] stood at 7. Consider `COc1ccc(Cn2cc(C(=O)O)c(=O)c3ccccc32)cc1`, for which, in experiment [4], the Intrinsic activity worked out at 2.09 and the log(IA) was 0.32. Also, the pKb in experiment [5] is 5.48. Regarding `Cn1cc(-c2ccc(Cn3cc(C(=O)NC4CCOCC4)c4ncccc43)cc2)cn1`, the Intrinsic activity result in experiment [2] is “Active”. For `Cn1cc(-c2ccc(Cn3cc(C(=O)N4CCNCC4)c4ncccc43)cc2)cn1`, the Intrinsic activity entry in experiment [2] is “Active”. `Cn1cc(-c2ccc(Cn3cc(C(=O)Nc4ccccc4)c4ncccc43)cc2)cn1`: in experiment [2], the Intrinsic activity came to 73%.

As for `Cn1cc(-c2ccc(Cn3cc(C(=O)N[C@H]4CCCO[C@@H]4O)c4ncccc43)cc2)cn1`, the Intrinsic activity result in experiment [2] was “Active”. Same read-out and setting: as for `Cn1cc(-c2ccc(Cn3cc(C(=O)NC4CCC(=O)CC4)c4ncccc43)cc2)cn1`, the entry is “Active”. The compound `Cc1cnc(C(=O)N[C@@H]2CCOC[C@H]2O)cc1Cc1ccc(-c2cscn2)cc1` showed a pKb in experiment [5] of 6.2. On to `Cn1cc(-c2ccc(Cn3cc(C(=O)N4CCCC4)c4ncccc43)cc2)cn1`, for which, in experiment [2], the Intrinsic activity result is “inactive”. In experiment [3], the result was Active.

As for `CN(C)C(=O)c1cn(Cc2ccc(-c3cnn(C)c3)cc2)c2cccnc12`, in experiment [2], the Intrinsic activity entry is “inactive”. Also, in experiment [3], the result was Active. The corresponding values for `Cn1cc(-c2ccc(Cn3cc(C(=O)N[C@H]4CCCC[C@@H]4O)c4c(F)cccc43)cc2)cn1` are “Active” and “Active”.

For the compound `Cn1cc(-c2ccc(Cn3nc(C(=O)N[C@H]4CCCC[C@@H]4O)c4ccccc43)cc2)cn1`, the Intrinsic activity entry in experiment [2] was “Active”. Moreover, the result in experiment [3] was Active. As for `CCNC(=O)c1cn(Cc2ccc(-c3cnn(C)c3)cc2)c2cccnc12`, the negative-log Kb (pKb) in experiment [1] turned out to be 4.61. Moreover, in experiment [2], the Intrinsic activity was determined as 3.63 and the log(IA) came out at 0.56. In the case of `Cn1cc(-c2ccc(Cn3cc(C(=O)N[C@H]4CCCC[C@@H]4N)c4ncccc43)cc2)cn1`, the outcome in experiment [3] was Active. Take `Cn1cc(-c2ccc(Cn3cc(C(=O)NC4CCCCC4)c4ncccc43)cc2)cn1`: the Intrinsic activity entry in experiment [2] is “Active”. On to `Cn1cc(-c2ccc(Cn3cc(C(=O)N[C@H]4CCCC[C@@H]4O)c4ncccc43)cc2)cn1`, for which, in experiment [2], the Intrinsic activity came to 22.9 and the log(IA) came to 1.36. In experiment [3], the result was Active. Moreover, in experiment [5], the negative logarithm of the Kb (pKb) stood at 5.92.

Take `Cn1cc(-c2ccc(Cn3cc(C(=O)N[C@H]4CC[C@H](O)CC4)c4ncccc43)cc2)cn1`: the Intrinsic activity entry in experiment [2] was “Active”.

What is called EC50 is the concentration giving half of the maximal effect. On to `Cn1cc(-c2ccc(Cn3cc(C(=O)N[C@@H]4CCCC[C@H]4O)c4c(F)cc(F)cc43)cn2)cn1`, for which the concentration giving a half-maximal response (EC50) in experiment [6] worked out at 4.8 µM; in experiment [7], 0.21 µM. Turning to `Cn1cc(-c2ccc(Cn3cc(C(N)=O)c4ncccc43)cc2)cn1`, the outcome in experiment [3] was Active. With `Cn1cc(-c2ccc(Cn3cc(C(=O)N[C@H]4CCC[C@@H]4O)c4ncccc43)cc2)cn1`, in experiment [2], the Intrinsic activity result is “Active”. On to `Cn1cc(-c2ccc(Cn3cc(C(=O)N4CCCCC4)c4ncccc43)cc2)cn1`, for which the Intrinsic activity result in experiment [2] was “inactive”. In experiment [3], the result was inactive. As for `Cn1cc(-c2ccc(Cn3cc(C(=O)N[C@H]4CCCC[C@@H]4O)c4ccccc43)cc2)cn1`, in experiment [2], the Intrinsic activity result is “Active”. Moreover, the outcome in experiment [3] was Active. As to `Cn1cc(-c2ccc(Cn3cc(C(=O)NC4CCNCC4)c4ncccc43)cc2)cn1`, the Intrinsic activity result in experiment [2] is “Active”. Still for that read-out and setting: the same measure for `Cn1cc(-c2ccc(Cn3cc(C(=O)N[C@H]4CCOC[C@@H]4O)c4ncccc43)cc2)cn1`: “Active”. Consider `CNC(=O)c1cn(Cc2ccc(-c3cnn(C)c3)cc2)c2cccnc12`, for which the outcome in experiment [3] was Active. On the same count and under the same terms, the same measure for `Cn1cc(-c2ccc(Cn3cc(C(=O)N4CCN(C(=O)OC(C)(C)C)CC4)c4ncccc43)cc2)cn1`: “inactive”. `CN(C(=O)c1cn(Cc2ccc(-c3cnn(C)c3)cc2)c2cccnc12)C1CCCCC1`: in experiment [1], the pKb is 4.91. Moreover, in experiment [2], the Intrinsic activity stood at 0.57 and the log(IA) was -0.24.
